# Reference: ChEMBL document CHEMBL1142436, “Design and synthesis of 4-substituted indolo[3,2-e][1,2,3]triazolo[1,5-a]pyrimidine derivatives with antitumor activity” (2008)
# Key:
# Type in all cases: functional
# CCRF-CEM = assay: Growth inhibition of human CCRF-CEM cells after 48 hrs
# How it was run: (§1)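 NCI ~60-line screen. Cells were grown in RPMI 1640 with 5% FBS and 2 mM L-glutamine and plated at 5000–40000 cells/well. After a 24 h preincubation, five drug concentrations from DMSO stocks were added for 48 h at 37 °C. Cells were TCA-fixed, stained with SRB and read at 515 nm. GI50 was taken from time-zero and control absorbances and reported as pGI50.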
# HL-60 = assay: Growth inhibition of human HL60 cells after 48 hrs; details: HL-60, 48 h; how it was run: as §1
# K562 = assay: Growth inhibition of human K562 cells after 48 hrs; details: K562, 48 h; how it was run: as §1
# MOLT-4 = assay: Growth inhibition of human MOLT4 cells after 48 hrs; details: MOLT-4, 48 h; how it was run: as §1
# [1] = Growth inhibition of human HS578T cells after 48 hrs; details: Hs-578T; how it was run: as §1
# MDA-MB-435 = assay: Growth inhibition of human MDA-MB435 cells after 48 hrs; details: MDA-MB-435, 48 h; how it was run: as §1
# BT-549 = assay: Growth inhibition of human BT549 cells after 48 hrs; details: BT-549, 48 h; how it was run: as §1
# T47D = assay: Growth inhibition of human T47D cells after 48 hrs
# How it was run: (§2)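 NCI 60-line screen: cells in RPMI 1640 with 5% FBS and 2 mM L-glutamine, plated at 5000–40000 cells/well, grown 24 h (37 °C, 5% CO₂), then exposed to five 10-fold or ½-log dilutions (DMSO stock) for 48 h. Fixed with TCA (final 10% for adherent cells, 16% for suspension cells), then SRB stained with absorbance at 515 nm. GI50 from percentage growth relative to time-zero and control wells.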
# RPMI-8226 = assay: Growth inhibition of human RPMI8226 cells after 48 hrs; details: RPMI-8226, 48 h; how it was run: as §1
# SR = assay: Growth inhibition of human SR cells after 48 hrs; how it was run: as §2
# A549 = assay: Growth inhibition of human A549 cells after 48 hrs; details: A549, 48 h; how it was run: as §1
# EKVX = assay: Growth inhibition of human EKVX cells after 48 hrs; how it was run: as §1
# HOP-62 = assay: Growth inhibition of human HOP62 cells after 48 hrs; details: HOP-62, 48 h; how it was run: as §1
# HOP-92 = assay: Growth inhibition of human HOP92 cells after 48 hrs; details: HOP-92, 48 h; how it was run: as §1
# NCI-H226 = assay: Growth inhibition of human NCI-H226 cells after 48 hrs; details: NCI-H226, 48 h; how it was run: as §1
# NCI-H23 = assay: Growth inhibition of human NCI-H23 cells after 48 hrs; details: Homo sapiens, NCI-H23, 48 h; how it was run: as §1
# NCI-H322M = assay: Growth inhibition of human NCI-H322M cells after 48 hrs; how it was run: as §1
# NCI-H460 [2] = assay: Growth inhibition of human NCI-H460 cells after 48 hrs; details: NCI-H460, 48 h; how it was run: as §1
# NCI-H522 = assay: Growth inhibition of human NCI-H522 cells after 48 hrs; details: NCI-H522, 48 h; how it was run: as §1
# COLO 205 = assay: Growth inhibition of human COLO205 cells after 48 hrs; details: COLO 205, 48 h; how it was run: as §1
# HCC 2998 = assay: Growth inhibition of human HCC2998 cells after 48 hrs; details: HCC 2998, 48 h; how it was run: as §1
# HCT-116 = assay: Growth inhibition of human HCT116 cells after 48 hrs; details: HCT-116, 48 h; how it was run: as §1
# HCT-15 = assay: Growth inhibition of human HCT15 cells after 48 hrs; details: HCT-15, 48 h; how it was run: as §1
# HT-29 = assay: Growth inhibition of human HT29 cells after 48 hrs; details: HT-29, 48 h; how it was run: as §1
# KM12 = assay: Growth inhibition of human KM12 cells after 48 hrs; details: KM12, 48 h; how it was run: as §1
# SW-620 = assay: Growth inhibition of human SW620 cells after 48 hrs; details: SW-620, 48 h; how it was run: as §2
# SF-268 [3] = assay: Growth inhibition of human SF268 cells after 48 hrs; details: SF-268, 48 h; how it was run: as §1
# SF-295 = assay: Growth inhibition of human SF295 cells after 48 hrs; details: SF-295, 48 h; how it was run: as §1
# SF-539 = assay: Growth inhibition of human SF539 cells after 48 hrs; details: SF-539, 48 h; how it was run: as §1
# SNB-19 = assay: Growth inhibition of human SNB19 cells after 48 hrs; details: SNB-19, 48 h; how it was run: as §2
# SNB-75 = assay: Growth inhibition of human SNB75 cells after 48 hrs; details: SNB-75, 48 h; how it was run: as §2
# U-251 = assay: Growth inhibition of human U251 cells after 48 hrs; details: U-251, 48 h; how it was run: as §2
# LOX IMVI = assay: Growth inhibition of human LOXIMVI cells after 48 hrs; how it was run: as §1
# Malme-3M = assay: Growth inhibition of human MALME3M cells after 48 hrs; how it was run: as §1
# M14 = assay: Growth inhibition of human M14 cells after 48 hrs; details: M14, 48 h; how it was run: as §1
# SK-MEL-2 = assay: Growth inhibition of human SK-MEL2 cells after 48 hrs; details: SK-MEL-2, 48 h; how it was run: as §1
# SK-MEL-28 = assay: Growth inhibition of human SK-MEL28 cells after 48 hrs; details: SK-MEL-28, 48 h; how it was run: as §1
# SK-MEL-5 = assay: Growth inhibition of human SK-MEL5 cells after 48 hrs; details: SK-MEL-5, 48 h; how it was run: as §1
# UACC-257 = assay: Growth inhibition of human UACC257 cells after 48 hrs; details: UACC-257, 48 h; how it was run: as §2
# UACC-62 = assay: Growth inhibition of human UACC62 cells after 48 hrs; details: UACC-62, 48 h; how it was run: as §2
# IGROV-1 = assay: Growth inhibition of human IGROV1 cells after 48 hrs; details: IGROV-1, 48 h; how it was run: as §1
# OVCAR-3 = assay: Growth inhibition of human OVCAR-3 cells after 48 hrs; details: OVCAR-3, 48 h; how it was run: as §1
# OVCAR-4 = assay: Growth inhibition of human OVCAR4 cells after 48 hrs; details: OVCAR-4, 48 h; how it was run: as §1
# OVCAR-5 = assay: Growth inhibition of human OVCAR5 cells after 48 hrs; details: OVCAR-5, 48 h; how it was run: as §1
# OVCAR-8 = assay: Growth inhibition of human OVCAR8 cells after 48 hrs; details: OVCAR-8, 48 h; how it was run: as §1
# SK-OV-3 = assay: Growth inhibition of human SKOV3 cells after 48 hrs; details: SK-OV-3, 48 h; how it was run: as §2
# 786-0 = assay: Growth inhibition of human 786-0 cells after 48 hrs; details: 786-0, 48 h; how it was run: as §1
# A498 = assay: Growth inhibition of human A498 cells after 48 hrs; details: A498, 48 h; how it was run: as §1
# ACHN = assay: Growth inhibition of human ACHN cells after 48 hrs; how it was run: as §1
# CAKI-1 = assay: Growth inhibition of human CAKI1 cells after 48 hrs; details: CAKI-1, 48 h; how it was run: as §1
# RXF 393 = assay: Growth inhibition of human RXF393 cells after 48 hrs; details: RXF 393, 48 h; how it was run: as §1
# SN12C = assay: Growth inhibition of human SN12C cells after 48 hrs; how it was run: as §2
# TK-10 = assay: Growth inhibition of human TK10 cells after 48 hrs; details: TK-10, 48 h; how it was run: as §2
# UO-31 = assay: Growth inhibition of human UO31 cells after 48 hrs; details: UO-31, 48 h; how it was run: as §2
# PC-3 = assay: Growth inhibition of human PC3 cells after 48 hrs; details: PC-3, 48 h; how it was run: as §1
# DU-145 = assay: Growth inhibition of human DU145 cells after 48 hrs; details: DU-145, 48 h; how it was run: as §1
# MCF7 [4] = assay: Growth inhibition of human MCF7 cells after 48 hrs; details: MCF7, 48 h; how it was run: as §1
# NCI/ADR-RES = assay: Growth inhibition of human NCI/ADR-RES cells after 48 hrs; how it was run: as §1
# MDA-MB-231 = assay: Growth inhibition of human MDA-MB-231 cells after 48 hrs; details: MDA-MB-231, 48 h; how it was run: as §1
# MCF7 [5] = assay: Antitumor activity against human MCF7 cells at 0.1 mM after 48 hrs
# How it was run: (§3)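 Prescreen run under the NCI Developmental Therapeutic Program. Agents were tested at a single concentration of 10^-4 M against a three-line panel (MCF7, NCI-H460, SF-268).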
# NCI-H460 [6] = assay: Antitumor activity against human NCI-H460 cells at 0.1 mM after 48 hrs; how it was run: as §3
# SF-268 [7] = assay: Antitumor activity against human SF268 cells at 0.1 mM after 48 hrs; how it was run: as §3
smiles,measurement,setting,value
Cn1c2ccccc2c2c(=O)n(CCCC(=O)N(C(=O)NC3CCCCC3)C3CCCCC3)c3c(-c4ccccc4)nnn3c21,GI50,CCRF-CEM,> 100 µM
same,GI50,HL-60,> 100 µM
same,GI50,K562,> 100 µM
same,GI50,MOLT-4,> 100 µM
same,GI50,[1],> 100 µM
same,GI50,MDA-MB-435,> 100 µM
same,GI50,BT-549,72.4 µM
same,GI50,T47D,56.2 µM
same,GI50,RPMI-8226,> 100 µM
same,GI50,SR,> 100 µM
same,GI50,A549,> 100 µM
same,GI50,EKVX,> 100 µM
same,GI50,HOP-62,> 100 µM
same,GI50,HOP-92,> 100 µM
same,GI50,NCI-H226,> 100 µM
same,GI50,NCI-H23,> 100 µM
same,GI50,NCI-H322M,> 100 µM
same,GI50,NCI-H460 [2],> 100 µM
same,GI50,NCI-H522,69.2 µM
same,GI50,COLO 205,> 100 µM
same,GI50,HCC 2998,> 100 µM
same,GI50,HCT-116,91.2 µM
same,GI50,HCT-15,> 100 µM
same,GI50,HT-29,> 100 µM
same,GI50,KM12,> 100 µM
same,GI50,SW-620,> 100 µM
same,GI50,SF-268 [3],97.7 µM
same,GI50,SF-295,79.4 µM
same,GI50,SF-539,38 µM
same,GI50,SNB-19,> 100 µM
same,GI50,SNB-75,44.7 µM
same,GI50,U-251,> 100 µM
same,GI50,LOX IMVI,> 100 µM
same,GI50,Malme-3M,> 100 µM
same,GI50,M14,> 100 µM
same,GI50,SK-MEL-2,> 100 µM
same,GI50,SK-MEL-28,> 100 µM
same,GI50,SK-MEL-5,> 100 µM
same,GI50,UACC-257,> 100 µM
same,GI50,UACC-62,> 100 µM
same,GI50,IGROV-1,15.5 µM
same,GI50,OVCAR-3,> 100 µM
same,GI50,OVCAR-4,38 µM
same,GI50,OVCAR-5,> 100 µM
same,GI50,OVCAR-8,> 100 µM
same,GI50,SK-OV-3,> 100 µM
same,GI50,786-0,> 100 µM
same,GI50,A498,66.1 µM
same,GI50,ACHN,> 100 µM
same,GI50,CAKI-1,> 100 µM
same,GI50,RXF 393,63.1 µM
same,GI50,SN12C,> 100 µM
same,GI50,TK-10,> 100 µM
same,GI50,UO-31,> 100 µM
same,GI50,PC-3,> 100 µM
same,GI50,DU-145,> 100 µM
same,GI50,MCF7 [4],64.6 µM
same,GI50,NCI/ADR-RES,95.5 µM
same,GI50,MDA-MB-231,72.4 µM
COC(=O)C(Cc1c[nH]cn1)NC(=O)CCCn1c(=O)c2c3ccccc3n(C)c2n2nnc(-c3ccccc3)c12 (configuration not stated),Activity,MCF7 [5],116%
same,Activity,NCI-H460 [6],117%
same,Activity,SF-268 [7],128%
